The sample as a whole holds a higher share of hits than the screen did.
Cardio protect – modulators protecting cardiomyocytes from myocardial damage. H9c2 cardiomyocytes, H2O2 injury protection, ATPLite, 2 h. protection from H2O2 cell death, % at 20 µM. hit rate 0.63% among 360,000;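 active = compounds giving at least 50% protection of heart cells from peroxide-induced death in the single-dose screen, raw or plate-pattern-corrected value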
UPR CHOP act – apoptotic UPR (CHOP) activation; CHO-CHOP luciferase reporter, luminescence; percent of tunicamycin response over DMSO baseline; activation, % at 10 µM; hit rate 0.34% among 330,000; AID 449763;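 active = at 10 µM dose, activation of 40% or more, normalized to positive control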
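System: CHO-CHOP luciferase reporter cell line; amount: 500 cells/well; buffer or medium: F12 medium containing 10% fetal bovine serum; incubation: 6 h compound exposure at 37 °C after overnight seeding; measured by: luciferase luminescence after 10 min with Steady-Glo reagent; evaluation: % reporter activation, DMSO baseline versus tunicamycin full activation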
iPSC survival up – enhancers of human iPSC single-cell survival; AID 602274; hit rate 0.044% among 360,000; hiPSC single-cell survival, ATPlite luminescence; 100% = ROCK inhibitor wells, 0% = DMSO; survival enhancement, % at 20 µM; in the data active = survival enhancement above about 18%;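 also: cells exposed to compounds for 16 hours before the ATP read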
UPR XBP1 act – adaptive UPR (XBP1) activation. CHO-XBP1 luciferase reporter, IRE1-XBP1 UPR activation, luminescence; percent of tunicamycin response, DMSO as zero. activation, % at 20 µM. hit rate 0.33% among 330,000;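 active = versus positive control, 20 µM dose yields 30% or more activation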
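Material: CHO cell line with stable XBP1 luciferase reporter; schedule: 16-18 h cell attachment at 37 °C, then 6 h compound exposure; signal: glow luminescence from Steady-Glo reagent; medium: serum-containing F12 medium, 10% FBS; benchmarks: tunicamycin 10 µg/mL and vehicle-only wells; read-out: percent activation relative to tunicamycin reference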
CHOP inhibitor – CHOP inhibition in unfolded protein response. CHO-K1 CHOP-promoter luciferase, tunicamycin-induced, 15-18 h. hit rate 3.8% among 220,000. inhibition, % at 10 µM;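 active = compounds that reduced the stress-induced luciferase reporter signal by more than about 70% of percent inhibition, limit read from the data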
A number is an active result; i = inactive; nt = no result shown.

SMILES	Cardio protect	UPR CHOP act	iPSC survival up	UPR XBP1 act	CHOP inhibitor
CCNc1nc(NC(C)C)nc(N(C#N)CCOc2ccc(Cl)cc2Cl)n1	i	i	i	i	76
NC(Cc1ccc(C(F)(F)F)cc1)c1csc(NC(=O)Nc2ccccc2Oc2ccccc2)n1 (stereo not given)	i	nt	i	nt	nt
O=C1CC(=O)N(C2CCCCC2)C(=O)N1c1ccccc1S(=O)(=O)Oc1ccccc1	i	nt	i	nt	nt
Cn1c(=O)c2[nH]c(NN=Cc3cccc(Br)c3)nc2n(C)c1=O	50	nt	i	nt	nt
Clc1ccc(-c2nc3ccccc3nc2-c2ccccc2)cc1	i	i	i	i	74
Cc1cc(NC(=O)CSc2nnc3ccc(-c4ccccc4)nn23)no1	i	nt	i	nt	nt
Cc1ccc(C)c(NC(=O)c2ccccc2O)c1	i	i	i	i	77
CS(=O)(=O)N(CC(=O)N1CCN(c2ccccc2)CC1)c1ccc(Cl)c(C(F)(F)F)c1	i	i	i	i	76.4
O=c1c2[nH]c3ccccc3c2ncn1CCC1=CCCCC1	i	i	i	i	i
Cc1ccc(-n2c(C)nc3c(cnn3-c3ccccc3Cl)c2=O)cc1C	i	i	i	i	i
CC(C)(C)n1nnnc1C(c1cc2ccccc2o1)N1CCCCC1 (stereo not given)	nt	nt	i	nt	nt
N/C(=N\NS(=O)(=O)c1ccc(Cl)cc1)c1ccccn1	i	i	i	i	nt
CCOC(=O)c1c(-c2ccc(C)o2)csc1NC(=O)CN1CCOCC1	i	i	i	i	i
CC(C)(C)OC(=O)N1CCCC(C(=O)Nc2ccc(C(=O)NC3CC3)cc2)C1 (stereo not given)	i	nt	i	nt	nt
Clc1ccc(/C=N/NC(=Nc2ccccc2)c2ccccn2)c(Cl)c1	i	i	i	i	81.1
CC(C)(C)c1cc(CCC(=O)NNC(=S)NC(=O)c2ccccc2)cc(C(C)(C)C)c1O	i	i	i	i	109
CCNC(=O)C1(C)CCCN(C(=O)C2(c3ccc(Cl)cc3)CCCC2)C1 (stereo not given)	i	nt	i	nt	nt
CCOC(=O)C1=C(C)N=C2c3ccccc3C(=O)C2C1c1ccc(Cl)cc1 (stereo not given)	i	i	i	i	87.9
C(=N\Nc1nc(-c2ccccc2)cs1)/c1cccnc1	i	i	i	i	i
Cc1ccc(N(CC(O)Cn2c3ccccc3c3ccccc32)S(C)(=O)=O)c(C)c1 (stereo not given)	i	i	i	i	85.2
C/C(=N\NC(=O)COc1ccc(C(C)(C)C)cc1)c1cc2ccccc2o1	i	i	i	i	73.8
O=C(Cc1ccccc1F)Nc1nc(-c2cccnc2)cs1	i	i	i	i	81
Cc1cccc(Oc2cc([N+](=O)[O-])cc3c2C(=O)Nc2ccccc2O3)c1	i	i	i	i	92
COc1ccc2nc3ccccc3nc2c1NC(=O)c1ccc(Br)cc1	i	i	i	i	78.8
O=c1[nH]c(NCc2ccccc2)nc2c1CCC2	i	i	i	i	i
SMILES	Cardio protect	UPR CHOP act	iPSC survival up	UPR XBP1 act	CHOP inhibitor
O=C(O)COc1ccccc1/C=N/NC(=O)CSc1nnc(SCc2ccc(Cl)cc2)s1	i	i	i	i	i
CC(C)CNC(=O)c1cccc2c(-c3cccc(C(N)=O)c3)coc12	i	nt	i	nt	nt
C=CCn1c(C)cc(C(=O)COC(=O)CNC(=O)c2ccccc2)c1C	i	i	i	i	87.3
Cc1ccc(-c2nn(-c3ccccc3)cc2/C=N/n2c(-c3ccncc3)n[nH]c2=S)cc1	i	i	i	i	89.3
CS(=O)(=O)N(Cc1ccc(C(=O)Nc2ccccc2Sc2ccccc2)cc1)c1ccccc1	i	i	i	i	77
Cc1ccc(-c2n[nH]c(=O)c3ccccc23)cc1S(N)(=O)=O	57	i	i	i	nt
O=c1[nH]c(N2CCN(Cc3ccccc3)CC2)nc2c1CCC2	i	i	i	i	i
COC(=O)COc1ccc(S(=O)(=O)NCCC2=CCCCC2)cc1Cl	i	i	i	i	i
O=C(CCl)N1CCN(S(=O)(=O)Cc2ccccc2)CC1	i	i	i	i	nt
CCc1ccc(/C=C2\SC(=S)N(CCC(=O)NC3=NCCS3)C2=O)cc1	nt	i	nt	i	88
CCCOc1ccc(NC(=O)CC2C(=O)N(CC)C(=S)N2CCCN2CCN(Cc3ccccc3)CC2)cc1 (stereo not given)	i	i	i	i	92
CC(OC(=O)Cn1[nH]c(=O)c2ccccc2c1=O)C(=O)NC1(C#N)CCCCC1 (stereo not given)	70	i	i	i	nt
Cc1ccc(-n2nnc(-c3nccs3)n2)cc1	i	i	i	i	78
COCCn1c(=NC(=O)c2ccco2)sc2cc(C(=O)OC)ccc21	i	i	i	i	i
CN1C(=O)c2ccc(C(=O)Nc3ccccc3O)cc2C1=O	i	i	i	i	nt
O=C(NCc1cccs1)c1ccc2nc([C@@H]3O[C@H](CO)[C@H](O)[C@H](O)[C@H]3O)[nH]c2c1	i	nt	i	nt	nt
C=CS(=O)(=O)c1sc(Cl)c(N2CCOCC2)c1[N+](=O)[O-]	i	nt	i	nt	104
O=C(CN1C(=O)/C(=C/c2ccccc2F)Oc2ccccc21)N1CCN(c2ccccn2)CC1	i	i	i	i	86
CC(=O)Nc1cccc(NC(=O)c2cc(-c3cccnc3)nc3ccc(Br)cc23)c1	80	i	i	i	i
COc1cccc(NC(=O)Cn2nnc(C(=O)Nc3ccccc3)c2N)c1	i	i	i	i	i
O=C1N/C(=N/N=C/c2ccccc2O)SC1Cc1ccc(F)cc1 (stereo not given)	i	i	i	i	90
O=c1c2[nH]c3ccccc3c2ncn1CCN1CCNCC1	i	i	i	i	89
Oc1cccc(/C=N/Nc2nn3cnnc3c3ccccc23)c1	i	i	i	i	i
CCC(CC)C(=O)Nc1cc(C)c2c(=O)oc3ccccc3c2n1	71.2	i	i	i	78.6
CC(C)c1ccc(Nc2nc(Cl)nc(NCc3ccco3)n2)cc1	i	i	i	i	79.5
SMILES	Cardio protect	UPR CHOP act	iPSC survival up	UPR XBP1 act	CHOP inhibitor
Cc1ccc(S(=O)(=O)N2C[C@H]3C(=O)C[C@@H]4C(=O)N(c5ccccc5)C(=O)[C@@H]4[C@@H]3C[C@H]2c2cccc(Cl)c2)cc1	i	nt	i	nt	nt
CCOCCOc1nc(C)cc(C)c1S(=O)(=O)c1ccccc1C	i	i	i	i	i
COc1ccccc1Cc1c(-c2ccco2)nc2ccc(C)cn12	i	nt	i	nt	nt
O=C(NCCc1c[nH]c2ccccc12)C(=O)NCC(c1ccco1)N1CCN(c2ccccc2F)CC1 (stereo not given)	63	i	i	i	i
CC(=O)NC(c1cc(Cl)c2cccnc2c1O)C1CC1 (stereo not given)	59.7	i	i	i	nt
Cc1cc2occ(CC(=O)Nc3nnc(C4CC4)s3)c2cc1C	i	i	i	i	90
CCCC(=O)Nc1ccc(-c2nc3cc(C)c(C)cc3o2)cc1	i	i	i	i	95
Cc1cc(C(=O)N/N=C/c2ccc([N+](=O)[O-])o2)c(C)o1	i	i	i	i	i
Cc1ccc(/C=C2\SC(=S)N(CC(=O)Nc3cccnc3)C2=O)cc1	i	i	i	i	86
COc1ncccc1-c1cc2nc(NCCNC(C)=O)n(C)c(=O)c2s1	i	nt	i	nt	nt
Cc1ccc(C)c(N(C(=O)Cn2nnc3ccccc32)C(C(=O)NC(C)(C)C)c2ccsc2)c1 (stereo not given)	i	i	i	i	70.6
CCCC(C)C(=O)Nc1ccc(F)c(Cl)c1 (stereo not given)	i	i	i	i	i
